This is an account of results in ChEMBL document CHEMBL1157826 (J Med Chem, 2010).

One may read the inhibition in vivo as the drop in the measured response relative to a control, in per cent. The IC50 is the midpoint of a concentration-inhibition curve.

One data set concerns BP3. The data set can be described thus: Induction of apoptosis in human BP3 cells after 1 to 2 days by FITC-conjugated annexin V and propidium iodide staining-based FACS analysis. It is filed as functional, cell-based. For orientation: Flow cytometry measures light scatter and fluorescence of single cells or particles in a stream.
The subject of data set [1] is MEF. As to the kind of experiment: Induction of apoptosis in MEF expressing wild type Bcl-2 protein at 30 uM after 24 hrs by FITC-conjugated annexin V and propidium iodide staining-based FACS analysis. It is filed as functional, cell-based. The settings on record: Mus musculus. The essentials: (§1)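 Next day, compound was added at final 0, 2.5, 5.0, 7.5, 10 and 30 μM. The following day, floating and trypsinized adherent cells were pooled and stained with Annexin V-FITC/PI. Cells negative for both were scored viable by flow cytometry.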

The test system of data set [2] is MEF. The data set can be described thus: Induction of apoptosis in Bak/Bax double knockout MEF at 30 uM after 24 hrs by FITC-conjugated annexin V and propidium iodide staining-based FACS analysis. It is filed as functional. The settings on record: Mus musculus. A digest of the protocol:
as §1

The test system of data set [3] is MEF. The data set can be described thus: Induction of apoptosis in Bak/Bax double knockout MEF at […] after 24 hrs by FITC-conjugated annexin V and propidium iodide staining-based FACS analysis. It is filed as functional, cell-based. The conditions noted are these: Mus musculus. The essentials: as §1
For data set [4], the system named is M2182. As to the kind of experiment: Antitumor activity against Mcl-1 overexpressing human M2182 cells xenografted in BALB/c mouse assessed as reduction of tumor size at 25 mg/kg, ip administered 9 times every 2 days. It is filed as functional, organism-based. Set-up: dose 25 mg/kg. The essentials:
(§2)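 Dosing started at visible tumors of ~75 mm3 (~5–6 days): i.p. every 2 days, nine injections in all, in ethanol/Cremophor EL/saline 10:10:80 (500 μL). Vehicle controls were used, with at least five mice per group. Tumors were followed by luciferin (150 mg/kg i.p.) bioluminescence imaging and excised at study end.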
On the technique in general: A xenograft is tissue or cells of one species grown in another, often human tumour cells in immunodeficient mice.

Data set [5] relates to M2182. The data set can be described thus: Antitumor activity against Mcl-1 overexpressing human M2182 cells xenografted in BALB/c mouse assessed as reduction of tumor size at 10 mg/kg, ip administered 9 times every 2 days. It is filed as functional, organism-based. On the set-up: dose 10 mg/kg. The essentials: as §2
The subject of data set [6] is M2182. The data set can be described thus: Antitumor activity against Mcl-1 overexpressing human M2182 cells xenografted in BALB/c mouse assessed as complete inhibition of tumor growth at 25 mg/kg, ip administered 9 times every 2 days. It is filed as functional, organism-based. Set-up: dose 25 mg/kg. The essentials: as §2
The test system of data set [7] is Mus musculus. As to the kind of experiment: Toxicity in BALB/c mouse xenografted with Mcl-1 overexpressing human M2182 cells at 10 to 25 mg/mg, ip administered 9 times every 2 days. It is filed as organism-based. The settings on record: in vivo, 48 h. A digest of the protocol: (§3)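 Athymic nude male mice bearing bilateral s.c. M2182-Luc tumors (~75 mm3) received i.p. doses every 2 days, nine injections in all, in ethanol/Cremophor EL/saline 10:10:80 (500 μL). At least five animals per group. Tolerability was judged by signs of toxicity over the course of treatment.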

The subject of another data set is Liver microsomes. As to the kind of experiment: (§4) Metabolic stability in rat liver microsomes at 4 uM after 40 mins by LC/MS/MS analysis. The conditions noted are these: microsomes, 40 min, 4 µM. It is filed as ADME, Microsome. A digest of the protocol: (§5)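 Test compounds were incubated in rat liver microsomal preparations for 40 min, and the fraction of compound remaining or degraded was reported.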

Data set [8] is described as follows: Chemical stability at 10 mmol/L after 80 days at -20 degC by LC/MS/MS analysis. The conditions noted are these: 1920 h, 10000 µM. It is filed as physicochemical.
Data set [9] can be described thus: Chemical stability at 10 mmol/L after 80 days at 21 degC by LC/MS/MS analysis. It is filed as physicochemical. The conditions noted are these: 1920 h, 10000 µM.
Data set [10] in a line: Chemical stability at 10 mmol/L after 80 days at 37 degC by LC/MS/MS analysis. It is filed as physicochemical. The settings on record: 1920 h, 10000 µM.
The nature of data set [11]: Chemical stability at 10 mmol/L after 80 days at 42 degC by LC/MS/MS analysis. It is filed as physicochemical. The settings on record: 1920 h, 10000 µM.
For data set [12], the system named is Mus musculus. As to the kind of experiment: Reduction of Bcl-2 accumulation in human Bcl2 expressing B6 transgenic mouse assessed as reduction in spleen weight at 42 mg/kg, ip administered as single dose after 24 hrs. It is filed as functional. The settings on record: route intraperitoneal; for inhibition in vivo at 42 mg/kg: Mus musculus, B6, Spleen, ip, 24 h. A digest of the protocol: (§6)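 Age- and sex-matched B6 transgenic mice (human BCL-2 minigene fused to the IgH locus/enhancer, not yet lymphomatous; two per compound) received a single i.p. dose in 500 μL ethanol/Cremophor EL/saline 10:10:80. Controls received vehicle alone. Mice were killed with Avertin 24 h later and spleens weighed. Shrinkage was expressed as percent reduction versus controls.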

The subject of data set [13] is Mus musculus. As to the kind of experiment: Reduction of Bcl-2 accumulation in human Bcl2 expressing B6 transgenic mouse assessed as induction of spleen shrinkage at 42 mg/kg, ip administered as single dose after 24 hrs. It is filed as functional. Set-up: scale not given: the % may be the effect or the level left. The settings on record: route intraperitoneal. The essentials: as §6

Data set [14] can be described thus: Antitumor activity against Mcl-1 overexpressing human M2182 cells xenografted in BALB/c mouse assessed as inhibition of tumor growth at 3 mg/kg, ip administered 9 times every 2 days. It is filed as functional. On the set-up: scale not given: the % may be the effect or the level left. The conditions noted are these: route intraperitoneal. A digest of the protocol:
as §2

Data set [15] relates to Mus musculus. The data set can be described thus: Toxicity in BALB/c mouse xenografted with Mcl-1 overexpressing human M2182 cells at 1 to 5 mg/mg, ip administered 9 times every 2 days. It is filed as organism-based. The settings on record: in vivo, 48 h. A digest of the protocol: as §3
The test system of data set [16] is M2182. The data set can be described thus: Antitumor activity against Mcl-1 overexpressing human M2182 cells xenografted in BALB/c mouse assessed as reduction of tumor size at 1 to 5 mg/kg, ip administered 9 times every 2 days. It is filed as functional, organism-based. A digest of the protocol:
as §2

Data set [17] deals with M2182. As to the kind of experiment: Antitumor activity against Mcl-1 overexpressing human M2182 cells xenografted in BALB/c mouse assessed as complete inhibition of tumor growth at 5 mg/kg, ip administered 9 times every 2 days. It is filed as functional, organism-based. Set-up: dose 5 mg/kg. A digest of the protocol:
as §2

Data set [18] in a line: as §4. It is filed as ADME, Microsome. The settings on record: liver microsomes, read-out: Stability. A digest of the protocol: as §5
In general terms: Microsomes from liver hold many membrane-bound enzymes, among them those of drug oxidation.

In another data set the target is Bcl-2-like protein 1 (Homo sapiens, UniProt Q07817). The data set can be described thus: Displacement of FITC-labeled Bak BH3 peptide from Bcl-XL after 30 mins by fluorescence polarization assay.

Activity calls are given as the source filed them. No cut-off for these calls is given here.

Sequence of Bcl-2-like protein 1 (Q07817 whole entry): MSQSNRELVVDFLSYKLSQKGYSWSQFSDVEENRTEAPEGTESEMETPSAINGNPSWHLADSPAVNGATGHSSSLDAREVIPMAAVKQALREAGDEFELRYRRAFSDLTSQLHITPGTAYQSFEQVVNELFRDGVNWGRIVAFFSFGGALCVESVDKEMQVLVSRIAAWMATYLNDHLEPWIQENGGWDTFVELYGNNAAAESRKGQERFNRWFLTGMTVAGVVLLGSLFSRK

For `Cc1cc2c(C(=O)NC[C@@H](C)c3ccccc3)c(O)c(O)cc2c(O)c1-c1c(C)cc2c(C(=O)NC[C@@H](C)c3ccccc3)c(O)c(O)cc2c1O`, the Activity result with BP3 is “Dose-dependent effect”. Further, the outcome in the data set with MEF [1] and in the data set on MEF [2] was Active.

For the compound `Cc1cc2c(C(=O)NC[C@H](C)c3ccccc3)c(O)c(O)cc2c(O)c1-c1c(C)cc2c(C(=O)NC[C@H](C)c3ccccc3)c(O)c(O)cc2c1O`, the Activity result in the data set with BP3 is “Dose-dependent effect”.

On to `Cc1cc2c(C(=O)NCC(C)c3ccccc3)c(O)c(O)cc2c(O)c1-c1c(C)cc2c(C(=O)NCC(C)c3ccccc3)c(O)c(O)cc2c1O` (racemic), for which the outcome in the data set with MEF [3], with M2182 [4] and in the data set on M2182 [6] was Active. The result with M2182 [5] was inactive. In addition, the Activity entry with Mus musculus [7] is “Non-toxic”.

For the compound `Cc1cc2c(C(=O)NC[C@H](C)c3ccccc3)c(O)c(O)cc2c(O)c1-c1c(C)cc2c(C(=O)NC[C@H](C)c3ccccc3)c(O)c(O)cc2c1O` (single isomer, unassigned; atropisomer) [listing 1 of 2 here], the Stability in the data set with Liver microsomes is recorded as 41%; in [8], “Stable”; in data set [9] it was “Stable”; in [10] it was “Stable”; in data set [11], “Stable”. The inhibition in vivo at 42 mg/kg in the data set with Mus musculus [12] is > 30%. Also, the Activity in the data set with Mus musculus [13] (42 mg/kg) is 65%; in data set [14] it was 40%; in the data set with Mus musculus [15] it was “Non-toxic”.

As to `Cc1cc2c(C(=O)NC[C@@H](C)c3ccccc3)c(O)c(O)cc2c(O)c1-c1c(C)cc2c(C(=O)NC[C@@H](C)c3ccccc3)c(O)c(O)cc2c1O` (single isomer, unassigned; atropisomer) [listing 1 of 2 here], the Stability is recorded as 42% with Liver microsomes; “Stable” in data set [8]; “Stable” in [9]; “Stable” in data set [10]; “Stable” in data set [11]. Also, in the data set on Mus musculus [12], the inhibition in vivo at 42 mg/kg is ≤ 20%. Besides, the Activity result with Mus musculus [13] is given as “<=40%”.

As for `Cc1cc2c(C(=O)NC[C@@H](C)c3ccccc3)c(O)c(O)cc2c(O)c1-c1c(C)cc2c(C(=O)NC[C@@H](C)c3ccccc3)c(O)c(O)cc2c1O` (single isomer, unassigned; atropisomer) [listing 2 of 2 here], the Activity result with BP3 was “Dose-dependent effect”.

Turning to `Cc1cc2c(C(=O)NC[C@H](C)c3ccccc3)c(O)c(O)cc2c(O)c1-c1c(C)cc2c(C(=O)NC[C@H](C)c3ccccc3)c(O)c(O)cc2c1O` (single isomer, unassigned; atropisomer) [listing 2 of 2 here], the Activity result with BP3 is “Dose-dependent effect”. In addition, the outcome in the data set on MEF [1], in the data set on M2182 [16] and with M2182 [17] was Active.

In the case of `Cc1cc2c(C(=O)NC[C@H](C)c3ccccc3)c(O)c(O)cc2c(O)c1-c1c(C)cc2c(C(=O)NC[C@H](C)c3ccccc3)c(O)c(O)cc2c1O` [1,1',6,6',7,7'-HEXAHYDROXY-3,3'-DIMETHYL-N5-((R)-2-PHENYLPROPYL)-N5'-((R)-2-PHENYLPROPYL)-2,2'-BINAPHTHYL-5,5'-DICARBOXAMIDE (ATROPISOMERIC MIX)], in data set [18], the remaining at 40 min, 4 µM was determined as 28%. Also, in the data set with Mus musculus [12] (42 mg/kg), the “inhibition (INH)” value was “<=20%”. Also, the Activity entry in the data set with Mus musculus [13] (42 mg/kg) was “<=40%”; with Mus musculus [7], “Non-toxic”.

With `Cc1cc2c(C(=O)NC[C@@H](C)c3ccccc3)c(O)c(O)cc2c(O)c1-c1c(C)cc2c(C(=O)NC[C@@H](C)c3ccccc3)c(O)c(O)cc2c1O` [(S)-1',6,6',7,7'-HEXAHYDROXY-3,3'-DIMETHYL-N5-((S)-2-PHENYLPROPYL)-N5'-((S)-2-PHENYLPROPYL)-2,2'-BINAPHTHYL-5,5'-DICARBOXAMIDE (ATROPISOMERIC MIX)], the remaining at 40 min, 4 µM in [18] is 41%.

With `Cc1cc2c(C(C)C)c(O)c(O)c(C=O)c2c(O)c1-c1c(C)cc2c(C(C)C)c(O)c(O)c(C=O)c2c1O` [GOSSYPOL], on Bcl-2-like protein 1, the half-inhibitory concentration (IC50) worked out at 540 nM.
